# Screening results as filed in PubChem.
# An excerpt weighted towards active compounds, which were near 5.2% of everything screened.
# WNV protease inh: inhibitors of West Nile virus NS2B-NS3 protease; P06935; WNV NS2B-NS3 protease, fluorogenic substrate Ex360/Em465; hits give low values; z-score (concentration not given with the values); actives 0.18% (n = 65,000); in the data active means z-score below about -3
# E coli WT exp: growth inhibitors of E. coli BW25113 wild type; OD600 absorbance; growth inhibition, % at 100 µM; actives 0.15% (n = 98,000); AID 710;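 active means growth inhibition above about 50% at one test dose, limit read from the data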;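 further: growth measured after 20 h incubation at 37 °C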
# AP complement: alternative pathway complement inhibition, orthogonal assay; actives 0.08% (n = 62,000); inhibition, % at 5 µM; AID 1235; Human serum alternative complement pathway, LPS-coated ELISA, C3 deposition; tested in compound mixtures;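 active means inhibition above 30% in each of the two pooled mixtures holding the compound, so the lower value exceeds 30%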;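 further: 0% = serum in Mg-EGTA without compound and 100% = EDTA serum blank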
#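 Medium: diluted human serum in Mg2+-EGTA GVB++. Assay system: human serum complement alternative pathway, C3 deposition onto LPS. Also added: Plate-bound LPS. Technique: Anti-C3 ELISA, OD 450 nm. Measure: percent inhibition. Incubation: 1 h at 37 °C. Dosing: 5 µM each compound, pools of ten, 50 µM per pool.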
# Ecoli tolC: E. coli tolC mutant growth inhibition; growth inhibition, % at 10 µM (by protocol); AID 573; E. coli BW25113 tolC mutant growth, OD615; actives 2.2% (n = 65,000);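 active means growth inhibition at or above a cutoff equal to the mean over every tested compound plus 3 SD, cut at about 60% in these data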;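 further: growth measured after 20 h incubation at 37 °C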
#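 Test system: tolC-deleted E. coli BW25113; medium: LB with kanamycin 50 µg/mL; compound: single-point testing at 10 µM; incubation: 20 h compound exposure of bacteria at 37 °C; signal: OD at 615 nm; evaluation: growth inhibition in percent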
# M1 antagonist: blocks the rat M1 muscarinic receptor response to acetylcholine. CHO-M1 cells, Fluo-4 calcium, ACh EC80 antagonist mode; hits give low values. B-score at 10 µM. actives 3.4% (n = 64,000). AID 628;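 active means calcium fluorescence response, raw or row-and-column corrected B-score, differing from the plate sample mean either way at a set confidence level, mostly lower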
# Target sequence (P08482 whole entry, looked up): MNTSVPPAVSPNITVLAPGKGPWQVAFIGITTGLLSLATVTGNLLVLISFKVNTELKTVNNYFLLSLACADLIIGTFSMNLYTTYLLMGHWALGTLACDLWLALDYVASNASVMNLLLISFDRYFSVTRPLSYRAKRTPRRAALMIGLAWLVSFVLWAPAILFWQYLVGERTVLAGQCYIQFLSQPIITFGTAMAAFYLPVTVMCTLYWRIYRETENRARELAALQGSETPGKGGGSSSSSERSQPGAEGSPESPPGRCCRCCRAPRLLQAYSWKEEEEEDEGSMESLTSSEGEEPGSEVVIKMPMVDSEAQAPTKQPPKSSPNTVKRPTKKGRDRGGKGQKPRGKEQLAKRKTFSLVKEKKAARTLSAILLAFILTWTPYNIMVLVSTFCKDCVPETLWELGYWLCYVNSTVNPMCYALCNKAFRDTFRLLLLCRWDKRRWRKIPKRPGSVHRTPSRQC
# M1 ag: agonists of M1 muscarinic receptor; actives 3% (n = 64,000); B-score at 10 µM; CHO-M1 cells, Fluo-4 calcium fluorescence, agonist mode; hits give high values;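 active means fluorescence rise, raw or as B-score row- and column-corrected plate score, outside the 99.7% band of its plate's samples, either direction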
# An asterisk follows results filed as active; . = no result shown.
SMILES,WNV protease inh,E coli WT exp,AP complement,Ecoli tolC,M1 antagonist,M1 ag
Cc1ccnc2nc(C(=O)Nc3ccc4c(c3)OCO4)nn12,.,1,.,.,.,.
C=COCCNC(=O)Nc1ccc(Cl)c(Cl)c1,-0.74,17,-15,23,-0.38,0.6
c1ccc(-c2nc(N3CCN(c4ccccc4)CC3)nc(-n3ccnc3)n2)cc1,0.61,-17,5,17,0.19,0.14
COc1ccccc1-c1cc(C(F)(F)F)nc(N2CCN(c3ccccc3)CC2)n1,-0.1,-10,6,-5,0.41,0.61
COC(=O)c1ccc(O)c(Sc2cc(C(=O)OC)ccc2O)c1,0.71,21,8,87*,-0.83,0.92
O=C(NC(=S)NNC(=O)c1cccs1)c1ccco1,.,67*,.,.,.,.
CCOC(=O)c1nn(-c2ccc(C)cc2)cc1C(=O)c1ccccc1,.,-13,.,.,.,.
O=C(COc1ccccc1)Nc1nnc(-c2ccc(Cl)s2)o1,-0.27,55*,10,96*,1.1,0.93
CCn1cc(C(=O)NCc2ccccn2)c(=O)c2cc(F)c(N3CCN(C)CC3)cc21,-0.18,100*,.,13,0.024,0.52
CCOC(=O)/C(C#N)=C1/C=CNC(=O)N1,-0.98,1,-7,-11,-0.26,-0.54
CCc1nnc(NC(=O)c2cccc(C(=O)Nc3nnc(CC)s3)n2)s1,1.7,.,-5,94*,-0.82,3
COc1ccc(/C(N)=N/OC(=O)CSc2ccccc2)cc1OC,.,-3,.,.,.,.
CC1=CC(C)(C)N2C(=O)C3(SCC(=O)N3c3ccc(O)cc3)c3cc(C)cc1c32 (stereo not given),-1.4,4,-19,87*,0.55,-1.2
O=C(c1cc2ccccc2oc1=O)N1CCN(c2ncccn2)CC1,.,4,.,.,.,.
Cc1ncsc1C(=O)NCc1ccc(N2CCCC2=O)cc1,0.24,-10,6,-16,-1.5,0.25
Cc1oc(-c2ccccc2F)nc1CS(=O)CC(=O)NCc1cccs1 (stereo not given),-0.75,-9,40*,5,1,0.22
CC(C)NC(=O)c1ccc(CS(=O)(=O)c2ccc(Br)cc2)o1,-1.7,-1,23,-1,0.2,0.84
Cc1ccc(S(=O)(=O)Nc2nc3ccccc3nc2N2CCN(c3ccccc3F)CC2)cc1,.,-20,.,.,.,.
CCc1nc(N2CCC(C)CC2)c2oc3ccccc3c2n1,-0.06,2,15,100*,-0.32,0.72
Cc1nc(-c2cccc(NS(=O)(=O)c3cccc4ccccc34)c2)cs1,.,0,.,.,.,.
CCOc1cc(-c2c(C#N)c(=O)[nH]c3c2c(C)nn3-c2ccc(F)cc2)ccc1O,-0.13,1,-21,97*,.,.
C1=C(c2ccc(-c3ccccc3)cc2)Nc2ncnn2C1c1ccco1 (stereo not given),-0.7,-15,10,12,-1.6,44*
CCC1S/C(=C(\C#N)C(=O)NCc2ccco2)N(c2ccc(F)cc2)C1=O (stereo not given),-0.24,-3,0,1,0.057,0.094
c1cncc(-c2cccnc2)c1,-1.1,11,6,-23,0.68,0.55
C/C(NCc1ccccc1)=C(\C#N)C(=O)NCc1ccccc1,.,3,.,.,.,.
SMILES,WNV protease inh,E coli WT exp,AP complement,Ecoli tolC,M1 antagonist,M1 ag
Nc1nncn1C(=O)CCCN1C(=O)c2ccccc2C1=O,0.94,16,-13,96*,-0.0074,0.23
COc1ccc(-c2nnc(SCc3cc(C)cc(C)c3)o2)cc1,-0.83,3,12,69*,-0.19,-0.55
O=C(NCCN1Cc2ccccc2C1=O)c1cccs1,1.3,5,9,-16,-0.58,0.67
c1ccc(-c2oc3ncnc(NCCN4CCOCC4)c3c2-c2ccccc2)cc1,-0.64,-6,14,65*,0.052,0.78
Cc1ccccc1NC(=O)NCCN1C(=O)C2C3C=CC(C3)C2C1=O (stereo not given),1,4,16,-10,0.31,0.02
CCCCCc1cc(O)c2c(C)cc(=O)oc2c1,-0.5,-3,13,86*,-2,0.44
COc1ccc2[nH]c3c(=O)n(CCCCC(=O)N4CCCC4)c(=S)[nH]c3c2c1,-0.46,1,9,100*,0.19,0.12
COc1ccc(OC)c(N(CC(N)=O)S(=O)(=O)c2ccc(OC)c(OC)c2)c1,.,-6,.,.,.,.
Cc1ccc2c(c1)[nH]c1c(N3CCN(Cc4ccc5c(c4)OCO5)CC3)ncnc12,1.2,.,-18,47,-2,3.4*
CN(C)c1nc2n(c(=O)n1)C(C#N)CS2 (stereo not given),0.06,2,.,-4,3*,-0.059
C=COC(=O)CSc1nc(-c2cccs2)ccc1C#N,0.32,-11,.,-9,2.9*,0.33
CC(NC(=O)c1ccccc1NC(=O)CSc1nnnn1C)c1ccccc1 (stereo not given),.,-3,.,.,.,.
Cc1cccn2c(=O)c3cc(C(=O)N4CCc5ccccc5C4)n(C)c3nc12,-0.17,.,4,11,-0.19,-0.29
O=C(O)C1Nc2c(O)cccc2C2C=CCC12 (stereo not given),-0.32,.,8,-15,.,.
O=C1CSC(=S)N1Cc1cccnc1,-0.15,65*,4,4,-0.13,-0.62
COc1c(N2CCN(C(=S)Nc3ccccc3)C(C)C2)c(F)cc2c(=O)c(C(=O)O)cn(C3CC3)c12 (stereo not given),.,99*,.,.,.,.
COc1cccc(-c2cc(C(=O)Nc3cc(OC)c(OC)c(OC)c3)no2)c1,-0.43,-14,4,13,-1.2,2.4*
Cc1cc(C)c(NC(=O)CSc2nnc(SCC(=O)Nc3c(C)cc(C)cc3C)n2N)c(C)c1,.,-4,.,.,.,.
Fc1ccc(CNc2nc(-c3ccco3)cc(C(F)(F)F)n2)cc1,0.11,14,10,62*,-0.68,0.85
c1ccc(-c2ccccc2-c2nc(-c3cccnc3)no2)cc1,-0.9,4,18,98*,0.49,1
Cn1c(SCc2ccccc2Cl)nc(C(F)(F)F)cc1=O,.,-8,.,.,.,.
CCN(CC)N=Nc1[nH]nc2nc(C)cc(C)c12,.,63*,.,.,.,.
O=C1c2ccccc2C(O)N1Cc1ccco1 (stereo not given),0.18,20,-2,-1,0.6,-0.0021
O=C(OCCN1C(=O)c2ccccc2C1=O)c1cccc(OC(F)F)c1,2.2,-10,5,12,-0.042,0.36
CC(=O)c1ccc(NC(=O)c2ccc(S(=O)(=O)N3CCCC3)cc2)cc1,0.12,-3,19,-13,.,.
O=C(Nc1nnc(-c2ccccc2Cl)o1)c1cccnc1,-0.63,7,14,70*,-0.038,-0.31
CN(C)/C=C1/Sc2ccccc2C1=O,-4.1*,13,-1,-1,-0.38,0.64
O=C1OC(N2CCN(C(=O)C3CCCO3)CC2)c2ccccc21 (stereo not given),-0.22,-13,9,-8,-0.89,0.023
Cc1cc(N2CCC(C(=O)Nc3ccc(F)cc3)CC2)nc(-c2ccccc2)n1,-0.49,5,24,89*,-0.83,0.25
